The record followed here is ChEMBL document CHEMBL3112459, “Synthesis and assay of retro-α4β1 integrin-targeting motifs” (Eur J Med Chem, 2014).

The structures appear in SMILES notation. pIC50, pKi: −log10 of the molar value. Numbered stars: 1 amine (or outer) side, 2 acyl side, 3 side chain; on linkers, the order of the positions; unused ones are H or OH. Square brackets hold non-standard residues; d marks the D form. Peptide text beside a SMILES is read from it. * marks the point of attachment. X1 = O=C(Cc1ccc(N[*:1])cc1)[*:2]; NH(2-Me-phenyl) = Cc1ccccc1N*; CO = O=C([*:1])[*:2]

Data set [1] deals with T1, Integrin alpha-4/beta-1 (Homo sapiens, UniProt P05556+P13612). The data set can be described thus: Displacement of [125I]-FN from human alpha4beta1 integrin expressed in human Jurkat cells by scintillation proximity assay. It counts as cell-based. The method, boiled down: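 Jurkat cells stably expressing human α4 integrin were the integrin source. The α4 integrin–anti-α4 antibody complex was captured on anti-rabbit IgG-coated scintillant microspheres. Soluble ¹²⁵I-human FN (~440 kDa) was the radioligand, incubated overnight, with counts read as cpm. IC50 values came from competition curves and were converted to Ki by Cheng–Prusoff. Data are mean ± S.E.M.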

For data set [2], the target named is T1, Integrin alpha-4/beta-1. As to the kind of experiment: Inhibition of human alpha4beta1 integrin expressed in human Jurkat cells assessed as inhibition of cell adhesion to VCAM-1. It counts as cell-based. The gist of the method:
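Jurkat cells (5 × 10⁵ per well) adhered to wells coated overnight at 4 °C with human recombinant VCAM-1. Wells were blocked with 1% BSA/HBSS for 30 min at 37 °C. Data are mean ± S.E.M.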

For a further data set, the system named is SK-MEL-24. The data set can be described thus: Cytotoxicity against human SK-MEL-24 cells by trypan blue exclusion assay. It counts as cell-based.
The target of another data set is Integrin alpha-V/beta-3 (Homo sapiens, UniProt P05106+P06756). As to the kind of experiment: Inhibition of human alphavbeta3 integrin expressed in human SK-MEL-24 cells assessed as inhibition of cell adhesion to vitronectin. It counts as cell-based.
In a further data set the test system is Jurkat. As to the kind of experiment: Cytotoxicity against human Jurkat cells by trypan blue exclusion assay. It counts as cell-based.
Data set [3] can be described thus: (§1) Drug degradation in 100% mouse serum after 120 mins. It counts as ADME, cell-free. The following applies: read-out: Drug degradation. The method, boiled down:
(§2)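 Peptides were dissolved in Tris buffer pH 7.4, and aliquots of a 10 mM stock were added to mouse serum (10 µL into 190 µL). Incubation was at 37 °C for 120 min. Withdrawn aliquots were quenched with glacial acetonitrile to precipitate proteins and analysed by RP-HPLC and ESI-MS. Runs were in triplicate and repeated three times.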

Another data set relates to Serum. The description is as §1. It counts as ADME, cell-free. The following applies: 2 h. The method, boiled down: as §2

T1 sequence (P05556 whole entry): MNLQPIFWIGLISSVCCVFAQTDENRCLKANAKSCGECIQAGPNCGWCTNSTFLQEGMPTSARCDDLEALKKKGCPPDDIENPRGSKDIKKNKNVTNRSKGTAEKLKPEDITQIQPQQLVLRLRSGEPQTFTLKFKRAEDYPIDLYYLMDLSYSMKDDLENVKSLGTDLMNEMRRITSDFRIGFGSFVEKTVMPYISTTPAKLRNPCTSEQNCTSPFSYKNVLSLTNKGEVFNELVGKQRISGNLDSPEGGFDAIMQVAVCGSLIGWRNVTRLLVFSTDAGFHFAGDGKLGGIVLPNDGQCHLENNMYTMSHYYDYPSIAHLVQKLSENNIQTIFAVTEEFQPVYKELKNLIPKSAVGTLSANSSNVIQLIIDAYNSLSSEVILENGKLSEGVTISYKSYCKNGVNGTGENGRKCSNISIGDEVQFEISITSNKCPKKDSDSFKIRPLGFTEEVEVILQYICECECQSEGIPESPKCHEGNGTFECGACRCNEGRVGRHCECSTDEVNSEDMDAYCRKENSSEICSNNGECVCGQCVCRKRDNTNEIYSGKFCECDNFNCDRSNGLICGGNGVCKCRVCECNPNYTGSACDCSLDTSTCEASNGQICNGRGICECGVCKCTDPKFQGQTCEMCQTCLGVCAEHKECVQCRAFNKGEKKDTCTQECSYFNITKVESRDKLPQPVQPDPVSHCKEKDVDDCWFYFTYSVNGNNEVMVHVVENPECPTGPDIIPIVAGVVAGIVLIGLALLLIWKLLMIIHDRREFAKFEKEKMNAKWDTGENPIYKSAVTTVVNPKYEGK
T1 sequence (P13612 whole entry): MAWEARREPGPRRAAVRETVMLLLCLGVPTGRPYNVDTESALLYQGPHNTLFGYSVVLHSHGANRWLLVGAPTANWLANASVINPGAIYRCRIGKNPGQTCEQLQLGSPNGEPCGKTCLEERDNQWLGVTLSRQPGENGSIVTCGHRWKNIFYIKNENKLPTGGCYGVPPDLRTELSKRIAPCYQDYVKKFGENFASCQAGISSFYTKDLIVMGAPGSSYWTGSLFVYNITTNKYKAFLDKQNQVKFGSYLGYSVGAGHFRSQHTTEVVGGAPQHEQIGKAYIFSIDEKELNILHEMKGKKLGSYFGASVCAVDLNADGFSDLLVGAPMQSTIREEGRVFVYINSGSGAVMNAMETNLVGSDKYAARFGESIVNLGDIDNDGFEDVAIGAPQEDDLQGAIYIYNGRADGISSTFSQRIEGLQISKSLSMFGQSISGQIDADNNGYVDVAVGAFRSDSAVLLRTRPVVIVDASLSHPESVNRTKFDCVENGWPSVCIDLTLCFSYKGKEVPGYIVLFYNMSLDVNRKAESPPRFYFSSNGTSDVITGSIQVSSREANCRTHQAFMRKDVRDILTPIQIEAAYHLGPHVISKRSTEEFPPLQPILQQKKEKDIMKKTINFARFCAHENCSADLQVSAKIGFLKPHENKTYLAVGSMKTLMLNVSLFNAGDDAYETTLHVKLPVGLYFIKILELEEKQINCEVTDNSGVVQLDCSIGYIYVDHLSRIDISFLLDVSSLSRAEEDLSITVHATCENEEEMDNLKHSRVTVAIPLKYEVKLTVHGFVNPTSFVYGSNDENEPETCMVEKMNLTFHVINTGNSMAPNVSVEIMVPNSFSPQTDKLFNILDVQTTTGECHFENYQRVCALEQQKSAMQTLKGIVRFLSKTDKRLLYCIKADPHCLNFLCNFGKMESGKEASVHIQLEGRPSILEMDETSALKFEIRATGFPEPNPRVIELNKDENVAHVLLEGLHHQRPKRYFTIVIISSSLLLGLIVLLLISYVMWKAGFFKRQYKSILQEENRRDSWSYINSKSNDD
Sequence of Integrin alpha-V/beta-3 (P05106 27-788 limits assumed): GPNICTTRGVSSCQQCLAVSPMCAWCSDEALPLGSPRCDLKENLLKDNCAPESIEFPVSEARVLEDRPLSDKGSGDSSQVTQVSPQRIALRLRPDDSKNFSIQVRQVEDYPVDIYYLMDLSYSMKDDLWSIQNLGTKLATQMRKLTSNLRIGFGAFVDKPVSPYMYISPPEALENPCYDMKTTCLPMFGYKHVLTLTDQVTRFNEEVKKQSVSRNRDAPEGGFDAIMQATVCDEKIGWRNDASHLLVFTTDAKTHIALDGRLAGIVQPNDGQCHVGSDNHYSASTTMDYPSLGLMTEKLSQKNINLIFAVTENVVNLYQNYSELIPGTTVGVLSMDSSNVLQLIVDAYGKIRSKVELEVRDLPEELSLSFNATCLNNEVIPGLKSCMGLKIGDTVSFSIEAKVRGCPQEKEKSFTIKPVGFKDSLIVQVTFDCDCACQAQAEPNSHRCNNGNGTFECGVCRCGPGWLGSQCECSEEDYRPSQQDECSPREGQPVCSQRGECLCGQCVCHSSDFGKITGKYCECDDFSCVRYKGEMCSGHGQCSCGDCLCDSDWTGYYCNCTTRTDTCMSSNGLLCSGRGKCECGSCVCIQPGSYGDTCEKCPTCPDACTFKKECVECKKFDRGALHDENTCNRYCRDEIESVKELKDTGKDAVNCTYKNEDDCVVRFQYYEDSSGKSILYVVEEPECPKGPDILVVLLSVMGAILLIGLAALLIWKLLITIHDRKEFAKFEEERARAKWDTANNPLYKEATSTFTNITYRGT
Sequence of Integrin alpha-V/beta-3 (P06756 31-889 limits assumed): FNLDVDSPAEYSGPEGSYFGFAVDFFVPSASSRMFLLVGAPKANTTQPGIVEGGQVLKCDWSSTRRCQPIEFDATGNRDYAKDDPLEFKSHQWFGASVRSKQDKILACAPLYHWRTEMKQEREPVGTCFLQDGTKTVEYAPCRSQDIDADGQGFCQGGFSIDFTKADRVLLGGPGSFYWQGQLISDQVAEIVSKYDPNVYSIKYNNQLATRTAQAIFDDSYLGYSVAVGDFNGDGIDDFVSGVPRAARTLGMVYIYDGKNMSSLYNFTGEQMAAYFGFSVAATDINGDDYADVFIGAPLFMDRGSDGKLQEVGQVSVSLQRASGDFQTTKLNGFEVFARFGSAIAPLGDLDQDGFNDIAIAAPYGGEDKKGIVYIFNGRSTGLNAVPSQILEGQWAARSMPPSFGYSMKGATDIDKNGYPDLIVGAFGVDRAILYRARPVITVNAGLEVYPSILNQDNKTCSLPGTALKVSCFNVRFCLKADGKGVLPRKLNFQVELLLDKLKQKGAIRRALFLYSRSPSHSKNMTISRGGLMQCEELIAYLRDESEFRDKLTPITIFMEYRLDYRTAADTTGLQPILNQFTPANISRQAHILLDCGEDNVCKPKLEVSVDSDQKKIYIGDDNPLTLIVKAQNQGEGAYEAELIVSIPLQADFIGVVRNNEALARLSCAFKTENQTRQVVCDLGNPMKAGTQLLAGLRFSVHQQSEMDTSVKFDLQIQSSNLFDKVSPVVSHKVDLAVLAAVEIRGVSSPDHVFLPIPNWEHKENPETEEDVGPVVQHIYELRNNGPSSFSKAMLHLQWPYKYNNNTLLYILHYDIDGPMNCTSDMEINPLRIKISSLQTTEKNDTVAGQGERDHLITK
Sequence of Integrin alpha-V/beta-3 (P06756 891-1048 limits assumed): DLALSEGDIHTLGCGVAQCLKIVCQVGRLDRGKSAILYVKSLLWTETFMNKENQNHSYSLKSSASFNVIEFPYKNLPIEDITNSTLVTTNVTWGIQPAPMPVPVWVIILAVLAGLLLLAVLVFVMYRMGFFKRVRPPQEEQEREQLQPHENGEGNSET

On to `Cc1ccccc1NC(=O)Nc1ccc(CNC(=O)[C@H]2CCN(C(=O)[C@H](CC(=O)O)NC(=O)c3c(Cl)cccc3Cl)C2)cc1`, for which, at Integrin alpha-4/beta-1 [1], the pIC50 (commonly the negative decadic logarithm of the IC50, by convention in mol/L) was 5.41; the pKi (usually the negative decadic logarithm of the Ki, by convention in mol/L) was 5.62; the inhibition result was “Dose-dependent effect”. Also, the pIC50 on Integrin alpha-4/beta-1 [2] is less than 4.00.

For the molecule `Cc1ccccc1NC(=O)Nc1ccc(CNC(=O)[C@H]2CCN(C(=O)[C@H](CC(=O)O)NC(=O)Cc3ccccc3)C2)cc1`, the pIC50 on Integrin alpha-4/beta-1 [1] is 7.00; on Integrin alpha-4/beta-1 [2], 7.10; at Integrin alpha-V/beta-3, less than 4.00. The molecule also gave a pKi on Integrin alpha-4/beta-1 [1] of 7.22. Further, the inhibition result at Integrin alpha-4/beta-1 [1] and on Integrin alpha-4/beta-1 [2] was “Dose-dependent effect” throughout. Besides, the Activity entry in the data set on SK-MEL-24 and in the data set with Jurkat was “Non-toxic” in each case. Moreover, the metabolised at 2 h in data set [3] came to 10%.

`Cc1ccccc1NC(=O)Nc1ccc(CNC(=O)[C@H]2CCN(C(=O)C[C@H](NC(=O)c3c(Cl)cccc3Cl)C(=O)O)C2)cc1`: at Integrin alpha-4/beta-1 [1], the pIC50 is less than 4.00 and the pKi was less than 4.00. The pIC50 at Integrin alpha-4/beta-1 [2] is less than 4.00.

In the case of `Cc1ccccc1NC(=O)Nc1ccc(CNC(=O)[C@H]2CCN(C(=O)C[C@H](NC(=O)Cc3ccccc3)C(=O)O)C2)cc1`, the pIC50 on Integrin alpha-4/beta-1 [1] is 6.54; at Integrin alpha-4/beta-1 [2] it was 7.03; at Integrin alpha-V/beta-3 it was less than 4.00. The pKi on Integrin alpha-4/beta-1 [1] was 6.74. Moreover, the inhibition entry at Integrin alpha-4/beta-1 [1] and on Integrin alpha-4/beta-1 [2] was “Dose-dependent effect” in each case. The Activity result with SK-MEL-24 and in the data set on Jurkat was “Non-toxic” each time. In data set [3], the metabolised at 2 h was less than 5%.

Take `Cc1ccccc1NC(=O)Nc1ccc(CC(=O)N[C@@H](CC(C)C)C(=O)N[C@@H](CC(=O)O)C(=O)N[C@H](C(=O)N2CCC[C@H]2C(=O)O)C(C)C)cc1` ({NH(2-Me-phenyl)-CO}-[X1]LDVP-OH): the inhibition entry on Integrin alpha-4/beta-1 [1] and at Integrin alpha-4/beta-1 [2] was “Dose-dependent effect” each time. In addition, the Stability entry in the data set with Serum is listed as “Unstable”.

On to `Cc1ccccc1NC(=O)Nc1ccc(CC(=O)N2CC[C@H](C(=O)N[C@@H](CC(=O)O)C(=O)OCc3ccccc3)C2)cc1`, for which, at Integrin alpha-4/beta-1 [1], the pIC50 was less than 4.00 and the pKi was less than 4.00. Moreover, the pIC50 at Integrin alpha-4/beta-1 [2] is less than 4.00.
